Assay results published in ChEMBL document CHEMBL1138297, “Design, synthesis, and multivariate quantitative structure-activity relationship of salicylanilides--potent inhibitors of type III secretion in Yersinia” (J Med Chem, 2007).
Active and inactive are the calls of the source. No cut-off for these calls is given here.

Columns and labels:
[1] = tested on: Yersinia pseudotuberculosis; test: Effect on T3S in Yersinia pseudotuberculosis 3 pIB29 assessed as inhibition of light emission at 50 uM by luciferase reporter gene assay
Summary of the method: (§1)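 YPIII pIB29 (yopE-luxAB) reporter strain grown overnight at ambient temperature in BHI with 5 mM EGTA and 20 mM MgCl2 to deplete calcium. Culture adjusted to OD600 0.15-0.25 and added to compounds in DMSO (final ≤1%). Incubated 1 h at ambient temperature with shaking, then 2 h at 37 °C. Decanal substrate added and luminescence read at once. Triplicates; repeated on ≥2 occasions.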

[2] = tested on: Yersinia pseudotuberculosis; test: Effect on T3S in Yersinia pseudotuberculosis 3 pIB29 assessed as inhibition of light emission at 10 uM by luciferase reporter gene assay; summary of the method: as §1
[3] = tested on: Yersinia pseudotuberculosis; test: Effect on T3S in Yersinia pseudotuberculosis 3 pIB29 assessed as inhibition of light emission at 20 uM by luciferase reporter gene assay; summary of the method: as §1
[4] = tested on: Yersinia pseudotuberculosis; test: Effect on T3S in Yersinia pseudotuberculosis 3 pIB29 assessed as inhibition of light emission at 100 uM by luciferase reporter gene assay; summary of the method: as §1
[5] = tested on: Yersinia pseudotuberculosis; test: Effect on T3S in Yersinia pseudotuberculosis 3 pIB29 assessed as inhibition of light emission at 2 uM by luciferase reporter gene assay; summary of the method: as §1
[6] = tested on: Yersinia pseudotuberculosis; test: Effect on T3S in Yersinia pseudotuberculosis 3 pIB29 assessed as inhibition of light emission at 5 uM by luciferase reporter gene assay; summary of the method: as §1
[7] = tested on: Yersinia pseudotuberculosis; test: Effect on T3S in Yersinia pseudotuberculosis 3 pIB29 assessed as inhibition of light emission at 1 uM by luciferase reporter gene assay; summary of the method: as §1
[8] = tested on: Yersinia pseudotuberculosis; test: Effect on T3S in Yersinia pseudotuberculosis 3 pIB29 assessed as inhibition of light emission at 0.5 uM by luciferase reporter gene assay; summary of the method: as §1

SMILES	inhibition [1]	inhibition [2]	inhibition [3]	inhibition [4]	inhibition [5]	inhibition [6]	inhibition [7]	inhibition [8]	Activity [1]	Activity [2]	Activity [3]	Activity [4]
O=C(Nc1ccccc1F)c1cc(Br)cc(Br)c1O	64%	14%	29%	78%	–	–	–	–	–	–	–	–
CC(=O)Oc1c(I)cc(I)cc1C(=O)Nc1ccc(F)cc1	86%	60%	76%	93%	15%	31%	6%	12%	–	–	–	–
Cc1cc(NC(=O)c2cc(Cl)ccc2O)ccc1Cl	56%	61%	85%	75%	62%	85%	50%	15%	–	–	–	–
O=C(Nc1ccc(Br)cc1)c1cc(I)cc(I)c1O	100%	100%	100%	100%	74%	94%	64%	36%	–	–	–	–
CCCCCCCc1ccc(NC(=O)c2cc(I)cc(I)c2O)cc1	22%	30%	27%	3%	–	–	–	–	–	–	–	–
CC(=O)Oc1c(I)cc(I)cc1C(=O)Nc1ccccc1	75%	30%	48%	94%	–	–	–	–	–	–	–	–
O=C(Nc1ccc(Br)cc1)c1cc(I)ccc1O	62%	71%	67%	60%	68%	68%	49%	20%	–	–	–	–
O=C(Nc1ccccc1)c1c(O)c(Cl)cc(Cl)c1Cl	23%	22%	21%	31%	–	–	–	–	–	–	–	–
CC(C)(C)c1ccc(NC(=O)c2c(O)c(Cl)cc(Cl)c2Cl)cc1	23%	27%	28%	34%	–	–	–	–	–	–	–	–
O=C(Nc1ccc(SC(F)(F)F)cc1)c1cc2cc(Br)ccc2c(Br)c1O	63%	41%	55%	63%	–	–	–	–	–	–	–	–
O=C(Nc1ccc(SC(F)(F)F)cc1)c1c(O)c(Cl)cc(Cl)c1Cl	100%	58%	68%	100%	18%	54%	4%	11%	–	–	–	–
O=C(Nc1ccc(Cl)cc1)c1cc(F)cc(F)c1	–	–	–	–	–	–	–	–	inactive	inactive	inactive	inactive
COc1cc(Cl)c(C)cc1NC(=O)c1cc(C)ccc1O	16%	–	–	-1%	–	–	–	–	–	inactive	inactive	–
CC(=O)Oc1c(Cl)cc(Cl)c(Cl)c1C(=O)Nc1ccc(SC(F)(F)F)cc1	89%	67%	95%	92%	42%	47%	15%	5%	–	–	–	–
CC(=O)Oc1ccc(I)cc1C(=O)Nc1ccc(Br)cc1	100%	98%	100%	100%	94%	100%	71%	54%	–	–	–	–
CC(=O)Oc1c(Cl)cccc1C(=O)Nc1ccc(SC(F)(F)F)cc1	98%	55%	70%	100%	12%	34%	6%	-1%	–	–	–	–
CC(C)(C)c1ccc(NC(=O)c2cc(I)cc(I)c2O)cc1	41%	33%	40%	42%	–	–	–	–	–	–	–	–
CC(=O)Oc1c(Cl)cc(Cl)c(Cl)c1C(=O)Nc1ccc(C(C)(C)C)cc1	19%	4%	7%	12%	–	–	–	–	–	–	–	–
O=C(Nc1ccc(SC(F)(F)F)cc1)c1cccc(Cl)c1O	99%	61%	81%	100%	13%	38%	3%	-2%	–	–	–	–
CC(=O)Oc1c(Br)cc(Br)cc1C(=O)Nc1ccccc1F	61%	6%	15%	83%	–	–	–	–	–	–	–	–
CC(=O)Oc1c(I)cc(I)cc1C(=O)Nc1ccc(Cl)cc1	99%	76%	98%	99%	17%	54%	7%	3%	–	–	–	–
COc1cc(Cl)c(C)cc1NC(=O)c1cc(I)cc(I)c1OC(C)=O	35%	11%	19%	50%	–	–	–	–	–	–	–	–
O=C(Nc1ccc(F)cc1)c1cc(I)cc(I)c1O	99%	62%	78%	100%	6%	26%	3%	5%	–	–	–	–

SMILES	inhibition [1]	inhibition [2]	inhibition [3]	inhibition [4]	inhibition [5]	inhibition [6]	inhibition [7]	inhibition [8]	Activity [1]	Activity [2]	Activity [3]	Activity [4]
O=C(Nc1ccc(SC(F)(F)F)cc1)c1cc(I)ccc1O	49%	57%	57%	51%	53%	55%	53%	17%	–	–	–	–
CC(=O)Oc1c(Cl)cc(Cl)c(Cl)c1C(=O)Nc1cc(C)cc(C)c1	5%	6%	6%	20%	–	–	–	–	–	–	–	–
COc1cc(Cl)c(C)cc1NC(=O)c1cc(C)ccc1OC(C)=O	-2%	–	–	–	–	–	–	–	–	inactive	inactive	–
COc1cc(Cl)c(C)cc1NC(=O)c1cccc(C(C)C)c1O	19%	23%	25%	5%	–	–	–	–	–	–	–	–
CC(=O)Oc1c(I)cc(I)cc1C(=O)Nc1ccc(Br)cc1	94%	69%	86%	95%	7%	38%	8%	11%	–	–	–	–
CC(=O)Oc1ccc(Br)cc1C(=O)Nc1cc(C(C)(C)C)cc(C(C)(C)C)c1	15%	–	–	0%	–	–	–	–	–	inactive	inactive	–
CC(=O)Oc1ccc(F)cc1C(=O)Nc1ccc(C(C)(C)C)cc1	22%	37%	37%	22%	–	–	–	–	–	–	–	–
CC(=O)Oc1c(C(=O)Nc2ccc(SC(F)(F)F)cc2)cc2cc(Br)ccc2c1Br	4%	9%	10%	-3%	–	–	–	–	–	–	–	–
Cc1ccc(C(=O)Nc2ccccc2F)c(O)c1	35%	23%	21%	34%	–	–	–	–	–	–	–	–
CC(=O)Oc1ccccc1C(=O)Nc1ccc(Cl)cc1	92%	23%	44%	99%	–	–	–	–	–	–	–	–
O=C(Nc1ccc(F)cc1)c1c(O)c(Cl)cc(Cl)c1Cl	32%	19%	19%	45%	–	–	–	–	–	–	–	–
COc1cc(Cl)c(C)cc1NC(=O)c1cccc(C(C)C)c1OC(C)=O	4%	10%	8%	-1%	–	–	–	–	–	–	–	–
Cc1cc(C)cc(NC(=O)c2c(O)c(Cl)cc(Cl)c2Cl)c1	46%	21%	24%	52%	–	–	–	–	–	–	–	–
CC(=O)Oc1c(I)cc(I)cc1C(=O)Nc1ccc(C(C)(C)C)cc1	17%	17%	20%	2%	–	–	–	–	–	–	–	–
O=C(Nc1ccc(Cl)cc1)c1ccccc1O	99%	14%	64%	100%	–	–	–	–	–	–	–	–
O=C(Nc1ccccc1)c1cc(I)cc(I)c1O	87%	32%	51%	99%	–	–	–	–	–	–	–	–
COc1cc(Cl)c(C)cc1NC(=O)c1cc(I)cc(I)c1O	57%	35%	55%	67%	–	–	–	–	–	–	–	–
CC(C)(C)c1cc(NC(=O)c2cc(Br)ccc2O)cc(C(C)(C)C)c1	-4%	12%	9%	0%	–	–	–	–	–	–	–	–
CC(=O)Oc1cc(C)ccc1C(=O)Nc1ccccc1F	53%	0%	8%	95%	–	–	–	–	–	–	–	–
CC(=O)Oc1c(Cl)cc(Cl)c(Cl)c1C(=O)Nc1ccccc1	12%	–	–	10%	–	–	–	–	–	inactive	inactive	–
CC(C)(C)c1ccc(NC(=O)c2cc(F)ccc2O)cc1	13%	13%	12%	8%	–	–	–	–	–	–	–	–
CCCCCCCc1ccc(NC(=O)c2cc(I)cc(I)c2OC(C)=O)cc1	17%	19%	19%	5%	–	–	–	–	–	–	–	–
CC(=O)Oc1c(Cl)cc(Cl)c(Cl)c1C(=O)Nc1ccc(F)cc1	32%	19%	23%	54%	–	–	–	–	–	–	–	–
